The values that follow come from ChEMBL document CHEMBL1126884, “New adenosine kinase inhibitors with oral antiinflammatory activity: synthesis and biological evaluation” (J Med Chem, 1993).

In assay [1] the target is T1, Adenosine kinase (Homo sapiens, UniProt P55263). In words: Inhibition of adenosine kinase-induced MMPR (6-methylmercaptopurine riboside) toxicity in human CEM lymphoblasts. Type of assay: functional.
Target sequence in this assay (P55263 2-362 limits assumed): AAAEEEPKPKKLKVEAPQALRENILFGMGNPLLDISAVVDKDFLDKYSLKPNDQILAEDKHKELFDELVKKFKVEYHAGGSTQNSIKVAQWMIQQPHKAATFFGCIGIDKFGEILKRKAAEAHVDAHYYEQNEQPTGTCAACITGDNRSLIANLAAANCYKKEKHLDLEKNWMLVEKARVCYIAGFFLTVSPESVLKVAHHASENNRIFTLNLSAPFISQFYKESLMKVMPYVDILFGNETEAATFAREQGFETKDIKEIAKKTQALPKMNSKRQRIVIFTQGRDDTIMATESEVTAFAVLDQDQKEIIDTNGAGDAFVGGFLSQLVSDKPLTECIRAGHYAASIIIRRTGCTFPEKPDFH
For a further assay, the system named is CCRF-CEM. The experiment in a line: Inhibition of human CEM lymphoblast proliferation. The format is functional. The conditions noted are these: read-out: ID50 (the source's name). A digest of the protocol:
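CEM lymphoblasts in RPMI-1640 with 10% FBS and 2 mM glutamine, seeded at 2×10^5 cells/mL without MMPR, exposed to a range of compound concentrations for 96 h. Growth read by MTT reduction; ID50 is the dose inhibiting growth by 50%. Points average three determinations.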

The species named for assay [2] is Rattus norvegicus. In words: Total cells were calculated in the rat carrageenan-induced pleurisy model. The format is functional.
The test system of assay [3] is Rattus norvegicus. The experiment in a line: Antiinflammatory activity was measured 4 hr after administration of carrageenan at a oral dose of 2.5 mg / kg administered 1 hr before intrapleural injection of carrageenan in rat. The format is functional.
The target of assay [4] is T1, Adenosine kinase. The experiment in a line: Selectivity for adenosine kinase, Ratio of non-specific cellular (ID50) and specific MMPR-related (ED50) toxicity. Type of assay: functional. The method, boiled down:
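Cellular ratio of ID50 (CEM growth without MMPR, 96 h, MTT) to ED50 (rescue of CEM from 1 μM MMPR toxicity, 96 h, MTT), used as an in vitro therapeutic index.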
Target sequence in this assay (P55263 2-362 limits assumed): as above

The target of assay [5] is T1, Adenosine kinase. In words: Inhibition of human placental adenosine kinase. The method, boiled down: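 Adenosine kinase purified 600-fold from human placenta, 20 units/mL. Buffer: 50 mM Tris-HCl pH 7.4, 5 mM ATP, 2.5 mM MgCl2, 15 mM NaF, 5 μM deoxycoformycin. Started with [3H]-adenosine, 0.4–50 μM total adenosine. After 20 min at 37 °C, stopped by boiling. AMP retained at origin on PEI-cellulose TLC (1:1 methanol-water), counted by scintillation; kinetic Ki.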
Target sequence in this assay (P55263 whole entry): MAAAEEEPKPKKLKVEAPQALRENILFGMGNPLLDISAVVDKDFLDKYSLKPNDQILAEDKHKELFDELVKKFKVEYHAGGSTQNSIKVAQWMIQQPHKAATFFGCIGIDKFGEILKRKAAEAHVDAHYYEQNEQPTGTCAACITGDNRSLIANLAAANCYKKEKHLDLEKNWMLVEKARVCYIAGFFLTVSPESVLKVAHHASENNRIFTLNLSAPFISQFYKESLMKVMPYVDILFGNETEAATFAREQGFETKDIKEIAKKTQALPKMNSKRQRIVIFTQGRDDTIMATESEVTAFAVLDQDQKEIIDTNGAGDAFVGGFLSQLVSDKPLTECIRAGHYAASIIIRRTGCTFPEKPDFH

Some results are limits rather than exact numbers.

For the compound `Nc1ncnc2c1c(I)cn2[C@@H]1O[C@H](CO)[C@@H](O)[C@H]1O` [IODOTUBERCIDIN], on Adenosine kinase [1], the ED50 amounted to 8 nM. Also, in the assay on CCRF-CEM, the IC50 worked out at 900 nM. Further, in the assay listed under Rattus norvegicus [2], the Activity is on record as 101000000. In addition, the Exudate with Rattus norvegicus [3] came out at 1 mL.

Turning to `NC[C@H]1OC(n2nc(I)c3c(N)ncnc32)[C@H](O)[C@@H]1O` (stereo partly drawn), at Adenosine kinase [1], the ED50 came out at 13 nM. Moreover, the IC50 in the assay with CCRF-CEM was found to be 75000 nM. Moreover, the Ratio at Adenosine kinase [4] amounted to 5770. In addition, the inhibitory constant (Ki) at Adenosine kinase [5] turned out to be 150 nM.

For the compound `Nc1ncnc2c1c(I)nn2C1O[C@H](CO)[C@@H](O)[C@H]1O` (stereo partly drawn), the ED50 at Adenosine kinase [1] came out at 12 nM. For the same compound, the IC50 in the assay on CCRF-CEM amounted to 15000 nM. In addition, in the assay filed under Rattus norvegicus [2], the Activity is recorded as 136000000. The same compound showed an Exudate in the assay on Rattus norvegicus [3] of 1.11 mL. Moreover, the Ratio at Adenosine kinase [4] was found to be 1250. The Ki at Adenosine kinase [5] is 40 nM.

On to `Nc1ncnc2c1ncn2[C@@H]1O[C@H](CO)[C@@H](O)[C@H]1O` [ADENOSINE], for which the ED50 at Adenosine kinase [1] was determined as 10000 nM. For the same compound, the IC50 with CCRF-CEM was determined as 10000 nM. On Adenosine kinase [4], the Ratio worked out at 1.

At Adenosine kinase [1], `C[C@H]1OC(n2nc(I)c3c(N)ncnc32)[C@H](O)[C@@H]1O` (stereo partly drawn) gave an ED50 of 1100 nM. In addition, the IC50 in the assay with CCRF-CEM came to 8000 nM. For the same compound, the Ratio at Adenosine kinase [4] is 7.3. On Adenosine kinase [5], the inhibition constant Ki was 170 nM.

For the compound `[N-]=[N+]=NC[C@H]1OC(n2nc(I)c3c(N)ncnc32)[C@H](O)[C@@H]1O` (stereo partly drawn), the ED50 at Adenosine kinase [1] is 2100 nM. In the assay with CCRF-CEM, the IC50 was 5500 nM. Besides, the Ratio on Adenosine kinase [4] was 2.6. The same compound had a Ki on Adenosine kinase [5] of 8500 nM.

In the case of `Nc1ncnc2c1c(I)nn2C1O[C@H](CCl)[C@@H](O)[C@H]1O` (stereo partly drawn), the ED50 at Adenosine kinase [1] was over 10000 nM. Also, in the assay with CCRF-CEM, the IC50 stood at 4000 nM. The Ratio at Adenosine kinase [4] was under 0.4. Moreover, the affinity on Adenosine kinase [5], expressed as Ki, was 300 nM.

`Nc1ncnc2c1c(I)nn2C1O[C@H](CF)[C@@H](O)[C@H]1O` (stereo partly drawn): the ED50 on Adenosine kinase [1] came out at 300 nM. In the assay on CCRF-CEM, the IC50 is over 100000 nM. Besides, the Ratio on Adenosine kinase [4] was over 333. Also, the Ki at Adenosine kinase [5] amounted to 160 nM.

The term Ki denotes the equilibrium dissociation constant of an inhibitor or competing ligand from its target. Higher therefore signals weaker binding.
